Compound activity: PubChem BioAssay, several laboratories
Rows were chosen to be rich in hits. Some 5.1% of all compounds tested hit in one or more screens of this group.
STAT3 blocker: STAT3 signaling inhibition | U3A cells, IL-6 STAT3-luciferase reporter, luminescence; host cell line lacks STAT1 | inhibition, % at 5.5 µM | hit rate 0.89% among 190,000 | AID 862;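 active = inhibition above the mean inhibition across all screened compounds plus 3 SD, cut at about 44% in these data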
STAT1 inh: reduces IFN-gamma driven STAT1 reporter signal. NIH 3T3 STAT1-luciferase reporter, luminescence. inhibition, % at 5.5 µM. hit rate 0.35% among 200,000;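 active = inhibition above a set limit, the mean inhibition across all tested compounds plus 3 SD, cut at about 34% in these data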
APP 5'UTR act: APP 5'UTR luciferase reporter activation; hit rate 1% among 190,000; SH-SY5Y APP 5'UTR luciferase reporter, luminescence; zero percent = DMSO vehicle wells; activation, % at 2 µM;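 active = activation above a set limit, based on mean plus 3 SD of controls, cut at about 140% in these data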
STAT3 act: increases IL-6 driven STAT3 reporter signal | U3A cells, IL-6 STAT3-luciferase reporter, luminescence; 100% = signal with IL-6 EC80 alone | activation (% of control), % at 5.6 µM | hit rate 0.91% among 190,000;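 active = activation above the screen-wide mean of compound activation plus 3 SD, cut at about 130% in these data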
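Material: STAT1-lacking human U3A cells, STAT3 luciferase reporter | Benchmarks: IL-6-only wells as 100% reference | Probe or stimulus: IL-6 (33 ng/mL) | Timing: Compound 1 h, then IL-6 6 h at 37 °C | Detection: Luminescence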
STAT1 activator: STAT1 signaling activation | NIH 3T3 STAT1-luciferase reporter, IFN-gamma, luminescence; 100% = IFN-gamma alone, no compound | activation (% of control), % at 5.5 µM | hit rate 2.6% among 200,000 | AID 932;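 active = activation above the screen-wide mean activation plus 3 SD, cut at about 130% in these data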
NF-kB expr up: raises NF-kB expression in human neuronal cells. NF-kB reporter expression; stronger effect = higher value. fold change at 12.5 µM. hit rate 1.6% among 190,000. AID 1239; in the data active = fold change above about 3.3
Of the large screens only hits and unclear results are named; the others gave an inactive call.

COc1ccc(N(C(=O)CNC(=O)c2cccs2)C(C(=O)NCC2CCCO2)c2ccccc2)cc1OC (stereo not given)	none
CCOC(=O)c1c(C)[nH]c(C(=O)CSc2nccc(C)n2)c1C	STAT1 activator 132
CC(C)(C)NC(=O)C(=O)NCCC1=CCCCC1	none
O=C(NCCCn1ccnc1)c1cc(-c2cccs2)on1	STAT1 activator 146.6, NF-kB expr up 10.5
Cn1c(=NC(=O)COc2ccccc2)sc2ccccc21	STAT1 activator 148, NF-kB expr up 3.6
NC(=O)c1sc2nc(-c3ccco3)ccc2c1N	STAT1 activator 130.7
COc1cc(SC)ccc1C(=O)OCC(=O)NC1CC1	none
Cc1nn(-c2ccccc2)c(Cl)c1/C=N/NC(=O)c1ccccc1NS(=O)(=O)c1cccs1	none
CCCCCCn1c(SCCCC)nc2c1c(=O)[nH]c(=O)n2C	none
CCCCOc1ccc(-c2ncc(C(=O)O)c(C)n2)cc1	APP 5'UTR act 165, STAT1 activator 136, NF-kB expr up 4.3
CC(C)(C)C(=O)Nc1cc2nn(-c3ccccc3)nc2cc1Cl	STAT3 blocker 104.0, STAT1 inh 82.7
CCCCCc1nc2c(C#N)c(-c3ccc(Cl)cc3)ccn2n1	none
O=C/C(=C\Nc1ccccn1)c1nc2cc(Cl)ccc2o1	STAT3 act 134.5
Clc1cccc(/C=N/Nc2nc(Cl)nc3ccccc23)c1	STAT1 activator 145 (no result: APP 5'UTR act)
COC(=O)N/N=C(/c1ccccc1)C1CCCCC1	NF-kB expr up 5.59
COc1ccc(/C=c2\s/c(=C/C(=O)c3ccc(C)cc3)[nH]c2=O)cc1OC	none
Cc1cc(C(=O)NCCN2C(=O)S/C(=C\c3cccs3)C2=O)ccc1[N+](=O)[O-]	none
CSc1nc2ccc(NC(=O)c3cc4ccccc4o3)cc2s1	APP 5'UTR act 139.9, STAT1 activator 139.2, NF-kB expr up 4.87
Cc1cc(C)n2nc(C(=O)Nc3ccc4c(c3)CCC4)nc2n1	none
O=C(Nc1nc(-c2ccccn2)cs1)c1cc2ccccc2o1	none
NNC(=O)c1cccc(COc2ccc3c(c2)CCC3)c1	STAT3 blocker 95, STAT1 inh 60
Cc1cc(C)n(-c2cc(N3CCN(C(=O)c4ccccc4C)CC3)ccc2[N+](=O)[O-])n1	none (no result: NF-kB expr up)
O=C(NNc1nc2cc3c(cc2s1)OCCO3)c1ccc(F)cc1	none
O=C(COC(=O)c1cnccn1)c1ccc(Cl)cc1	none
O=C(/C=C/Nc1ccc(F)c(F)c1)c1ccc(Br)cc1	APP 5'UTR act 163, STAT1 activator 141, NF-kB expr up 8.1
CCOc1ccc2nc(NC(=O)NC3CCCCC3)sc2c1	none
O=C(Nc1cnccn1)Nc1cccc(Cl)c1Cl	none
Cc1csc(NC(=O)c2cn3ccccc3n2)n1	STAT3 blocker 95.5, STAT1 inh 64.7
COC(=O)CSc1nc2cc(C)cc(C)c2cc1C#N	none
CN(C)c1ccc(C(=S)NC2CCCCC2)cc1	STAT1 activator 131.7, NF-kB expr up 3.35
S=C(Nc1ccccc1Oc1ccccc1)Nc1cccc(Cl)c1Cl	none
Cc1ccc(-n2[nH]c(=O)c(-c3ccccn3)c2C)cc1	STAT3 blocker 88, STAT1 inh 76
O=[N+]([O-])c1ccc2nc(-c3ccc(Cl)cc3)n(OCc3ccccc3)c2c1	STAT1 activator 129.4, NF-kB expr up 4.45 (no result: APP 5'UTR act)
Cc1ccc(C(O)c2nc3ccccc3n2C(C)C)cc1 (stereo not given)	none
O=C1c2cccc3cccc(c23)C(=O)N1c1ccncc1	none
O=C(Nc1ccc2c(c1)OCCO2)c1ccc(CN2CCOCC2)cc1	none
CCCC(=O)Nc1ccc(Oc2ccc(NC(=O)CCC)cc2)cc1	none
Oc1ccccc1C=NCC(O)c1ccccc1 (stereo not given)	none
CC(C)=CC(=O)OCc1cc([N+](=O)[O-])cc2c1OCOC2	STAT1 activator 138
Cc1[nH]c2ccccc2c1C(=O)CSC(=S)N1CCCCC1	STAT1 activator 143.8
Cc1ccccc1N=C1NC(=O)CS1	none
CSc1ccccc1NC(=O)C(=O)c1c[nH]c2ccccc12	STAT1 activator 148.6
Cc1cccc(-c2nc3sc(C)cc3c(=O)o2)c1	none
Cc1nc(N)sc1N=Nc1ccc(F)cc1	STAT1 activator 136
O=C(CCl)N=c1sccn1Cc1ccc(Cl)cc1Cl	STAT3 blocker 60, STAT1 inh 90
Cc1ccnc(NC(=O)Nc2cccc(F)c2)n1	APP 5'UTR act 150, STAT1 activator 145 (no result: NF-kB expr up)
c1ccc(-c2csc(-c3cccnc3)n2)cc1	STAT1 activator 131.8
